Measured values from different studies.
Compare with care: the assays were run in different laboratories.
Target: Fibroblast growth factor receptor 2 (FGFR2, Homo sapiens, UniProt P21802)

Compound | assay | setting | remaining binding [%]
COc1cnc(Nc2cccc(S(N)(=O)=O)c2)nc1N1CCN(c2ccccc2)C(=O)C1 | binding, competition with immobilised ligand | 1 µM | 90
O=C(O)c1cc(-c2ccc(C3CCNCC3)cc2)c2ccc(-c3ccc(C(F)(F)F)cc3)cc2c1 | cell-free assay, competition with immobilised ligand | 1 µM | 100
O=C(NCC1CCOCC1)c1n[nH]cc1NC(=O)c1c(F)cccc1F | binding, competition with immobilised ligand | 1 µM | 100
C[C@@H]1CCN(c2nccc(-c3cnn4ncccc34)n2)C1 | binding | 1 µM | 92
O=C(c1ccc(Nc2ncc(Cl)c(-c3ccc(Cl)s3)n2)cc1)N1CCC(N2CCCC2)CC1 | binding, competition with immobilised ligand | 1 µM | 4.4
CCOCCn1cc(C(=O)Nc2ccc(-n3nc(-c4cccnc4)cc3C(F)(F)F)cn2)ccc1=O | cell-free assay, competition with immobilised ligand | 1 µM | 49
C[C@@H]1CN(c2ccc3ncc(-c4ccc5[nH]nc(C6CC6)c5c4)n3n2)C[C@H](C)O1 | binding, competition with immobilised ligand | 0.5 µM | 100
N[C@H]1CCN(c2nccc(-c3cnn4ncccc34)n2)C1 | binding | 1 µM | 92
FC(F)(F)Oc1cccc(-c2cnc3ccc(-c4ccncc4)nn23)c1 | cell-free assay, competition with immobilised ligand | 5 µM | 81
CN1CCN(c2cnc3c(C4CCN(C(=O)c5ccc(OC(F)(F)F)cc5N)CC4)ncnc3c2)CC1 | cell-free assay, competition with immobilised ligand | 1 µM | 100
CCN1CCN(Cc2ccc(C(=O)Nc3ccc(C)c(Oc4ccc5c(c4)CC(=O)N5)c3)cc2C(F)(F)F)CC1 | binding, competition with immobilised ligand | 1 µM | 83
COc1cnc(Nc2cccc(S(N)(=O)=O)c2)nc1N1CCN(c2ccccc2)CC1 | binding, competition with immobilised ligand | 1 µM | 90
CN(C)c1ncc(F)c(-c2cnn3ncccc23)n1 | binding | 1 µM | 100
O=C(NCCCN1CCOCC1)c1ccc(Nc2nccc(-c3cc4ccccc4s3)n2)cc1 | binding, competition with immobilised ligand | 1 µM | 84
C[C@H](c1ccc(F)cc1)N(Cc1cccc(C(=O)O)c1)C(=O)c1cnc2ccccc2c1 | cell-free assay, competition with immobilised ligand | 1 µM | 74
Cc1cnc(Nc2ccc(C(=O)N3CCC(N4CCCC4)CC3)cc2)nc1-c1cc2ccccc2s1 | binding, competition with immobilised ligand | 1 µM | 14
Cc1nccc(COC(=O)N2C[C@@H]3[C@@H](CNC(=O)c4ccc5[nH]nnc5c4)[C@@H]3C2)n1 | cell-free assay, competition with immobilised ligand | 1 µM | 78
C[C@@H](c1ccc(-n2cnc3c(N)ncnc32)cc1)N1CCc2nn(C)c(Cc3ccccc3)c2C1=O | binding, competition with immobilised ligand | 0.1 µM | 72
Cc1cnn2ncc(-c3ccnc(N(C)C)n3)c2c1 | binding | 1 µM | 98
O=C(O)[C@H]1[C@H](Cn2nnc3ccccc3c2=O)CC[C@@H]1C(=O)c1ccc(OCCC2CCOCC2)cc1 | cell-free assay, competition with immobilised ligand | 1 µM | 100
CC1CCCN1c1nccc(-c2cnn3ncccc23)n1 (centres unmarked) | binding | 1 µM | 100
Cc1cc(-n2nc(Cc3cc(F)cc(C(F)(F)F)c3)nc2C)ccc1C(N)=O | cell-free assay, competition with immobilised ligand | 1 µM | 100
CN(C)c1nccc(-c2cnn3ncccc23)n1 | binding | 1 µM | 100
COc1ncc2cc3ccccc3nc2c1C#N | cell-free assay, competition with immobilised ligand | 5 µM | 93
Cc1c(C(=O)O)cc(-c2ccc(C3CCNCC3)cc2)c2ccc(-c3ccc(C(F)(F)F)cc3)cc12 | cell-free assay, competition with immobilised ligand | 1 µM | 100
COc1ccnn2ncc(-c3ccnc(N(C)C)n3)c12 | binding | 1 µM | 100
